Laboratory results from the RNAGym collection of RNA variant scans (doi:10.1101/gad.245936.114).
Variants at the floor of the assay were thinned out.

B1: tRNA (parent)
chain: CUCUCGGUAGCCAAGUUGGUUUAAGGCGCAAGACUUUAAUUUAUCACUACGAAAUCUUGAGAUCGGGCGUUCGACUCGCCCCCGGGAGAUUUUUUCCUCGAGCAA

Variants of: B1
Test: nonsense suppression (GFP-seq) (ratio to wild type); higher = more function; SUP4oc tRNA, yeast GFP reporter sort-seq
Summary of the method: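 Raffinose/galactose medium with 80 mg/L adenine was used to grow yeast carrying genome-integrated tRNA variants (~3% random-mutation library), RFP, and a galactose-driven GFP ochre reporter. Cells went into GFP/RFP bins, which were Illumina-sequenced, and variants with ≥100 reads and ≥30 cells were scored. Nonsense suppression (GFPSEQ) is the per-bin median GFP/RFP weighted by estimated cell share and expressed relative to the unmutated parent tRNA.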

Row | Variant | nonsense suppression
1 | A54U G69C C81G | ≤ 0.026
2 | U16A G59A | 0.32
3 | C5A A14U A33C U55C | ≤ 0.026
4 | U16G C82G | ≤ 0.026
5 | C12A G28C A31G U57G | ≤ 0.026
6 | C3U U22A | 0.169
7 | C81G A87G | 0.0415
8 | U55C G66A | 0.0631
9 | A14G G78A | 0.0272
10 | U4G U16C | 0.882
11 | U2C U20C A24U | ≤ 0.026
12 | A30G A31G A60U | 0.726
13 | G7U G19U | ≤ 0.026
14 | U22G U63C | 0.868
15 | C3U U63A | 0.12
16 | A14C G59U | ≤ 0.026
17 | G25U U58G C68G | ≤ 0.026
18 | C1G G10C C29U C34G A89G | ≤ 0.026
19 | G66U C68A G86A | ≤ 0.026
20 | A9C C34U U58G G78C | ≤ 0.026
21 | U17C U63A | 0.197
22 | U17A A23C U71C | ≤ 0.026
23 | C72G G78A | 0.0282
24 | A24G C75A | 0.24

Row | Variant | nonsense suppression
25 | C3U C12G | ≤ 0.026
26 | G28A G84A | ≤ 0.026
27 | C27G U57C G59U G86U | ≤ 0.026
28 | U63G U76A | 0.433
29 | A9G U16A U55C | 0.188
30 | U17G G19A | 0.204
31 | A23G A33C G66A | ≤ 0.026
32 | C12U A54G | 0.0372
33 | G78A C83U | 0.0266
34 | U20A U55C C82G | ≤ 0.026
35 | C3A U4A A62G | ≤ 0.026
36 | U2C G61C | 0.0279
37 | U20G A23U G88U | ≤ 0.026
38 | U16C A31G | 1.07
39 | U2A A23C | ≤ 0.026
40 | U16C C68A G88U | ≤ 0.026
41 | A13U A31G | 1.22
42 | U4C G25A | 0.162
43 | U63A C72U | 0.133
44 | G25C U63A | ≤ 0.026
45 | U17A U20G G32A G61A C80U | ≤ 0.026
46 | A14C C29U | ≤ 0.026
47 | C5U C11U G66A | ≤ 0.026
48 | A9G G28A G61A | 1.24

Row | Variant | nonsense suppression
49 | G28A G61A | 0.8
50 | U2C A23G | 0.0274
51 | C29A G85A | 0.115
52 | U2G U8A C12A A30G G59U G88C | ≤ 0.026
53 | U4G G73C | 0.0291
54 | U16C G78A | 0.837
55 | A13G G67C C83G | ≤ 0.026
56 | U20G U21C | 0.761
57 | G10A U58A A62G U70A | ≤ 0.026
58 | G73C U76A | ≤ 0.026
59 | A13U U76C | 0.836
60 | U17A G61A | 0.83
61 | G7U G32A A33C C83A A89G | ≤ 0.026
62 | U2C G28U | ≤ 0.026
63 | A24U | 0.487
64 | A9C A13G U55A G73U | ≤ 0.026
65 | A30U U55G G78C A89C | ≤ 0.026
66 | U58C G61U U63C | ≤ 0.026
67 | U20A A23G U63C | ≤ 0.026
68 | U8A G19C A60G | ≤ 0.026
69 | U4C G86C | 0.162
70 | U2C A60U | 0.194
71 | C5U G6U G84C | ≤ 0.026
72 | U22C U58G | ≤ 0.026

Row | Variant | nonsense suppression
73 | A24U A30C C83A | ≤ 0.026
74 | U22A G78A | 0.283
75 | U4G G85C | 0.813
76 | A13G | 0.191
77 | G10U C29A | ≤ 0.026
78 | G7C U22C G26A | ≤ 0.026
79 | G7A U20G C34U A62C | ≤ 0.026
80 | G18U G59A | ≤ 0.026
81 | A13U C75U | 1.22
82 | A30U A54C | 0.0467
83 | G10A A14C C82A | ≤ 0.026
84 | G10A U70C G78C A89C | ≤ 0.026
85 | G78U G84A | 0.0428
86 | G10A A13C | 0.0618
87 | C34A U55C G66A | ≤ 0.026
88 | A9G A24G | 0.0517
89 | U2A U4C U16C | 0.0971
90 | A9U U21G U22C | ≤ 0.026
91 | C12A G18U U70C G88U | ≤ 0.026
92 | U16G C83U | 0.223
93 | A31G C34U | ≤ 0.026
94 | U4G A14U G26A | ≤ 0.026
95 | U4C A9G A13G U76C | 0.202
96 | A9C C68U G78C | 0.0334

Row | Variant | nonsense suppression
97 | A23C A24C A31C | ≤ 0.026
98 | U17G A33U U63G C68A U71G | ≤ 0.026
99 | A30U A74C | 0.0264
100 | A30U A74U | 0.0497
101 | U2A A31C A62C G78U A87U | ≤ 0.026
102 | U16C C29U | 1.11
103 | G61C U63G | 0.12
104 | A31U A60C G66C U70A G85A | ≤ 0.026
105 | G25U A54U G78C | ≤ 0.026
106 | A13C A30U G85A | 0.157
107 | A9U U63C | 0.0507
108 | A13U U16A | 0.837
109 | C29U C82U | 0.224
110 | U35A G59A G67A | ≤ 0.026
111 | G6A U8G | ≤ 0.026
112 | G28A C82U | 1.15
113 | A9U G86A | 0.0496
114 | A24U A60U | 0.0572
115 | U2C G32A A54G | ≤ 0.026
116 | U20C A87U | 0.0273
117 | A30G U63C | 0.205
118 | U2C U57A | 0.0292
119 | G61U U71A G86A | ≤ 0.026
120 | G15A C81U | 0.0386

Row | Variant | nonsense suppression
121 | A13C C27U | 0.0494
122 | U4C A14G G61A U71A | ≤ 0.026
123 | G6U A60G G61A G65C | ≤ 0.026
124 | C34G U55C | 0.276
125 | U21C U35A C64G G66C C72G | ≤ 0.026
126 | G26U C27G A30G U57G C64U G65C | ≤ 0.026
127 | U2A G32U C34U | ≤ 0.026
128 | U17A A87G | 1.19
129 | U20C U21C | 1.15
130 | A54U A60U | 0.965
131 | A14C C68U G88A | ≤ 0.026
132 | U17C A62C | 0.734
133 | A24U U58C G85A | ≤ 0.026
134 | A54G C72A | ≤ 0.026
135 | U57C A87G | 0.0399
136 | C75A | 0.996
137 | C5G G25C G69C | ≤ 0.026
138 | U17G C79U | 0.764
139 | A9C C12U | 0.186
140 | U8A A54U U76C A87C | ≤ 0.026
141 | U4C C29A | 1.11
142 | U58G U70C | ≤ 0.026
143 | C1G U58C A62U G78U | ≤ 0.026
144 | A33U U63A | 0.0268

Row | Variant | nonsense suppression
145 | G7C U21G | 0.0521
146 | A13G U16G | 0.207
147 | G15C G69U G73C | ≤ 0.026
148 | G10C G26U G86A G88A | ≤ 0.026
149 | A30U A60G | 0.27
150 | C12U C27U | 0.121
151 | A13C G28A | 1.08
152 | G19A A33U U71A | ≤ 0.026
153 | A14G U57C U58A | ≤ 0.026
154 | G65A C75A | 0.109
155 | A24U G61C | ≤ 0.026
156 | A60U A62G | 0.112
157 | U21C G69C | ≤ 0.026
158 | A23U A31G | ≤ 0.026
159 | G7A U17C A24G G32U U71C A87U | ≤ 0.026
160 | G26A C77G | ≤ 0.026
161 | C34A G65C G85C | ≤ 0.026
162 | C3U U16A | 0.16
163 | A54U A87G | 0.867
164 | G73A G88A | 0.0281
165 | A13C U57C | 0.0326
166 | G7U A30G | ≤ 0.026
167 | U22A G28A | 1.14
